Measurements: ChEMBL document CHEMBL4689842, “EUbOPEN Chemogenomics Library wave 1” (2021)

Test system: Fibroblast
Assay: Multiplex assay against human fibroblast
Type: toxicity, cell-based
Procedure, shortened: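 Live cells carried four stains from seeding: Hoechst33342, BioTracker Green Microtubule Cytoskeleton Dye, MitoTracker Red and Annexin V Alexa Fluor 680. They were imaged on a CQ1 microscope at 37°C and 5% CO2 after compound addition. Using CellPathfinder machine-learning gating, cells were split into Hoechst high-intensity objects or normal cells, normal cells into healthy, pyknosed or fragmented nuclei, and pyknosed cells into mitotic or apoptotic; tubulin, mitochondrial-mass and membrane-permeability phenotypes are per cents of healthy-nucleus cells.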

[1] = 12 h, 1 µM, compound concentration 1 uM, replicate 1
[2] = 12 h, 1 µM, compound concentration 1 uM, replicate 2
[3] = 12 h, 10 µM, compound concentration 10 uM, replicate 1
[4] = 12 h, 10 µM, compound concentration 10 uM, replicate 2
[5] = 24 h, 1 µM, compound concentration 1 uM, replicate 1
[6] = 24 h, 1 µM, compound concentration 1 uM, replicate 2
[7] = 24 h, 10 µM, compound concentration 10 uM, replicate 1
[8] = 24 h, 10 µM, compound concentration 10 uM, replicate 2
[9] = 48 h, 1 µM, compound concentration 1 uM, replicate 1
[10] = 48 h, 1 µM, compound concentration 1 uM, replicate 2
[11] = 48 h, 10 µM, compound concentration 10 uM, replicate 1
[12] = 48 h, 10 µM, compound concentration 10 uM, replicate 2

Compound: Cl.N#Cc1ccc2[nH]cc(CCCCN3CCN(c4ccc5oc(C(N)=O)cc5c4)CC3)c2c1 [VILAZODONE HYDROCHLORIDE]
- Population Apoptotic (%) [1]: 75%
- Population Fragmented Nuclei (%) [1]: 38%
- Population Healthy Nuclei (%) [1]: 22%
- Population Hoechst High Intensity Objects (%) [1]: 19%
- Population Membrane Permeable-Phenotype (%) [1]: 28%
- Population Mitochondria Different-Phenotype (%) [1]: 9%
- Population Mitotic Cells (%) [1]: 25%
- Population Normal (%) [1]: 80%
- Population Pyknosed Nuclei (%) [1]: 38%
- Population Tubulin-Different-Phenotype (%) [1]: 47%
- Total Cell Count [1]: 116
- Population Apoptotic (%) [2]: 27%
- Population Fragmented Nuclei (%) [2]: 14%
- Population Healthy Nuclei (%) [2]: 70%
- Population Hoechst High Intensity Objects (%) [2]: 2%
- Population Membrane Permeable-Phenotype (%) [2]: 6%
- Population Mitochondria Different-Phenotype (%) [2]: 30%
- Population Mitotic Cells (%) [2]: 72%
- Population Normal (%) [2]: 97%
- Population Pyknosed Nuclei (%) [2]: 15%
- Population Tubulin-Different-Phenotype (%) [2]: 18%
- Total Cell Count [2]: 50
- Population Apoptotic (%) [3]: 69%
- Population Fragmented Nuclei (%) [3]: 19%
- Population Healthy Nuclei (%) [3]: 18%
- Population Hoechst High Intensity Objects (%) [3]: 35%
- Population Membrane Permeable-Phenotype (%) [3]: 17%
- Population Mitochondria Different-Phenotype (%) [3]: 21%
- Population Mitotic Cells (%) [3]: 30%
- Population Normal (%) [3]: 64%
- Population Pyknosed Nuclei (%) [3]: 62%
- Population Tubulin-Different-Phenotype (%) [3]: 52%
- Total Cell Count [3]: 197
- Population Apoptotic (%) [4]: 67%
- Population Fragmented Nuclei (%) [4]: 20%
- Population Healthy Nuclei (%) [4]: 14%
- Population Hoechst High Intensity Objects (%) [4]: 10%
- Population Membrane Permeable-Phenotype (%) [4]: 38%
- Population Mitochondria Different-Phenotype (%) [4]: 46%
- Population Mitotic Cells (%) [4]: 32%
- Population Normal (%) [4]: 89%
- Population Pyknosed Nuclei (%) [4]: 64%
- Population Tubulin-Different-Phenotype (%) [4]: 92%
- Total Cell Count [4]: 72
- Population Apoptotic (%) [5]: 63%
- Population Fragmented Nuclei (%) [5]: 32%
- Population Healthy Nuclei (%) [5]: 42%
- Population Hoechst High Intensity Objects (%) [5]: 25%
- Population Membrane Permeable-Phenotype (%) [5]: 21%
- Population Mitochondria Different-Phenotype (%) [5]: 8%
- Population Mitotic Cells (%) [5]: 36%
- Population Normal (%) [5]: 74%
- Population Pyknosed Nuclei (%) [5]: 25%
- Population Tubulin-Different-Phenotype (%) [5]: 51%
- Total Cell Count [5]: 118
- Population Apoptotic (%) [6]: 60%
- Population Fragmented Nuclei (%) [6]: 15%
- Population Healthy Nuclei (%) [6]: 78%
- Population Hoechst High Intensity Objects (%) [6]: 1%
- Population Membrane Permeable-Phenotype (%) [6]: 3%
- Population Mitochondria Different-Phenotype (%) [6]: 19%
- Population Mitotic Cells (%) [6]: 40%
- Population Normal (%) [6]: 98%
- Population Pyknosed Nuclei (%) [6]: 6%
- Population Tubulin-Different-Phenotype (%) [6]: 18%
- Total Cell Count [6]: 54
- Population Apoptotic (%) [7]: 66%
- Population Fragmented Nuclei (%) [7]: 22%
- Population Healthy Nuclei (%) [7]: 23%
- Population Hoechst High Intensity Objects (%) [7]: 35%
- Population Membrane Permeable-Phenotype (%) [7]: 50%
- Population Mitochondria Different-Phenotype (%) [7]: 20%
- Population Mitotic Cells (%) [7]: 33%
- Population Normal (%) [7]: 64%
- Population Pyknosed Nuclei (%) [7]: 53%
- Population Tubulin-Different-Phenotype (%) [7]: 50%
- Total Cell Count [7]: 197
- Population Apoptotic (%) [8]: 75%
- Population Fragmented Nuclei (%) [8]: 31%
- Population Healthy Nuclei (%) [8]: 9%
- Population Hoechst High Intensity Objects (%) [8]: 18%
- Population Membrane Permeable-Phenotype (%) [8]: 30%
- Population Mitochondria Different-Phenotype (%) [8]: 90%
- Population Mitotic Cells (%) [8]: 24%
- Population Normal (%) [8]: 81%
- Population Pyknosed Nuclei (%) [8]: 59%
- Population Tubulin-Different-Phenotype (%) [8]: 90%
- Total Cell Count [8]: 79
- Population Apoptotic (%) [9]: 60%
- Population Fragmented Nuclei (%) [9]: 35%
- Population Healthy Nuclei (%) [9]: 53%
- Population Hoechst High Intensity Objects (%) [9]: 30%
- Population Mitochondria Different-Phenotype (%) [9]: 0%
- Population Mitotic Cells (%) [9]: 40%
- Population Normal (%) [9]: 69%
- Population Pyknosed Nuclei (%) [9]: 10%
- Population Tubulin-Different-Phenotype (%) [9]: 43%
- Total Cell Count [9]: 136
- Population Apoptotic (%) [10]: 33%
- Population Fragmented Nuclei (%) [10]: 39%
- Population Healthy Nuclei (%) [10]: 57%
- Population Hoechst High Intensity Objects (%) [10]: 13%
- Population Membrane Permeable-Phenotype (%) [10]: 7%
- Population Mitochondria Different-Phenotype (%) [10]: 1%
- Population Mitotic Cells (%) [10]: 66%
- Population Normal (%) [10]: 86%
- Population Pyknosed Nuclei (%) [10]: 2%
- Population Tubulin-Different-Phenotype (%) [10]: 64%
- Total Cell Count [10]: 153
- Population Apoptotic (%) [11]: 50%
- Population Fragmented Nuclei (%) [11]: 22%
- Population Healthy Nuclei (%) [11]: 23%
- Population Hoechst High Intensity Objects (%) [11]: 38%
- Population Membrane Permeable-Phenotype (%) [11]: 51%
- Population Mitochondria Different-Phenotype (%) [11]: 21%
- Population Mitotic Cells (%) [11]: 50%
- Population Normal (%) [11]: 61%
- Population Pyknosed Nuclei (%) [11]: 53%
- Population Tubulin-Different-Phenotype (%) [11]: 51%
- Total Cell Count [11]: 230
- Population Apoptotic (%) [12]: 34%
- Population Fragmented Nuclei (%) [12]: 15%
- Population Healthy Nuclei (%) [12]: 34%
- Population Hoechst High Intensity Objects (%) [12]: 44%
- Population Membrane Permeable-Phenotype (%) [12]: 31%
- Population Mitochondria Different-Phenotype (%) [12]: 40%
- Population Mitotic Cells (%) [12]: 65%
- Population Normal (%) [12]: 55%
- Population Pyknosed Nuclei (%) [12]: 50%
- Population Tubulin-Different-Phenotype (%) [12]: 72%
- Total Cell Count [12]: 247
